Key:
Format in all cases: cell-based
[1] = molecular target: T1, Adenosine receptor A1 (Homo sapiens) (UniProt P30542); assay: Displacement of [3H]R-PIA from human adenosine A1 receptor expressed CHO cells at 10 uM after 60 mins by gamma counting relative to NECA
T1 sequence (whole entry): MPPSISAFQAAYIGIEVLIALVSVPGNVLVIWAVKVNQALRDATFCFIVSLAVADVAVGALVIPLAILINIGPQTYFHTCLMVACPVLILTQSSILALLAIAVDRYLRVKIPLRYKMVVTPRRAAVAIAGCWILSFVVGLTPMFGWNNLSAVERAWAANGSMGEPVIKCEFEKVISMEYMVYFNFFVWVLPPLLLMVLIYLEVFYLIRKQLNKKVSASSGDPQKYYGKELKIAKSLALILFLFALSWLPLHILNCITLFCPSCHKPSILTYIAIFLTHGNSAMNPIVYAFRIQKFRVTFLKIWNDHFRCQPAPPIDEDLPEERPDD
Method in brief: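 Membranes from CHO cells stably expressing human A1AR were incubated with 1 nM [3H]PIA at 25 °C for 60 min in 50 mM Tris–HCl (pH 7.4) with 10 mM MgCl2. Nonspecific binding was defined with CPA. Results are mean ± sem, n = 3–5.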

[2] = molecular target: T2, Adenosine receptor A3 (Homo sapiens) (UniProt P0DMS8); assay: Displacement of [125I]I-AB-MECA from human adenosine A3 receptor expressed CHO cells at 10 uM after 60 mins by gamma counting relative to NECA
T2 sequence (whole entry): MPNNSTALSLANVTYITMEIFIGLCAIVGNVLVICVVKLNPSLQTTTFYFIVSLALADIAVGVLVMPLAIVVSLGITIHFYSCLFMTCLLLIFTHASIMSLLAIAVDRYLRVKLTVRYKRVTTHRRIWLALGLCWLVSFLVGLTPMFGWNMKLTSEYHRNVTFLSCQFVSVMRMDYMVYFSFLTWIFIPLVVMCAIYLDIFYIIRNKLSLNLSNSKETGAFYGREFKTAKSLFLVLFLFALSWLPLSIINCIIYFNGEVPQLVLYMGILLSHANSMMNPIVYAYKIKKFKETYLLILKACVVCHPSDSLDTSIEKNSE
Method in brief: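 Competition binding used membranes from CHO cells stably expressing human A3AR with 0.5 nM [125I]I-AB-MECA and test nucleoside in 50 mM Tris–HCl (pH 7.4) with 10 mM MgCl2 and 1 mM EDTA, at 25 °C for 60 min. Nonspecific binding was defined with Cl-IB-MECA. Percent inhibition was taken at a single concentration. Results are mean ± sem, n = 3–5.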

[3] = molecular target: Adenosine receptor A2a (Homo sapiens) (UniProt P29274); assay: Displacement of [3H]CGS 21680 from human adenosine A2A receptor expressed HEK293 cells at 10 uM after 60 mins by gamma counting relative to NECA
Adenosine receptor A2a (Homo sapiens), sequence (P29274 whole entry): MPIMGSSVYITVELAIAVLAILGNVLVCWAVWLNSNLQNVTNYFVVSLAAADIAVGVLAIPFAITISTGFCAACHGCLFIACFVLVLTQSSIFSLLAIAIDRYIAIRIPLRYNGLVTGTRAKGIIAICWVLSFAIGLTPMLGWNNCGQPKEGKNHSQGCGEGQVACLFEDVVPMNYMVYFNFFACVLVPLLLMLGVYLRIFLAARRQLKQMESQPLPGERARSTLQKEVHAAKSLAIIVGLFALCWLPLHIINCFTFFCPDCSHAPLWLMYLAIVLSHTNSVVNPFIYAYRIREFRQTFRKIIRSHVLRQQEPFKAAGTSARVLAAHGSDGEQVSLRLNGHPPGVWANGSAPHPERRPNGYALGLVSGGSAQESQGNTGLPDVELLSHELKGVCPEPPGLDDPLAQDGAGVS
Method in brief: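 Membranes from HEK-293 cells stably expressing human A2AAR were incubated with 15 nM [3H]CGS21680 at 25 °C for 60 min in 50 mM Tris–HCl (pH 7.4) with 10 mM MgCl2. Incubation was stopped by GF/B filtration. Results are mean ± sem, n = 3–5.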

SMILES | inhibition [1] [%] | inhibition [2] [%] | inhibition [3] [%]
O[C@@H]1[C@H](O)CS[C@H]1Cn1cnc2c(NCc3cccc(Br)c3)ncnc21 | 6.6 | 6.1 | 25.8
O[C@@H]1[C@H](O)CS[C@H]1Cn1cnc2c(NCc3cccc(I)c3)nc(Cl)nc21 | 16.4 | 10 | 18.4
O[C@@H]1[C@H](O)CS[C@H]1Cn1cnc2c(NCc3cccc(Cl)c3)nc(Cl)nc21 | 3.2 | 13.6 | 11
O[C@@H]1[C@H](O)CS[C@H]1Cn1cnc2c(NCc3cccc(Br)c3)nc(Cl)nc21 | 23.6 | 21 | 2
O[C@@H]1[C@H](O)CS[C@H]1Cn1cnc2c(NCc3cccc(F)c3)nc(Cl)nc21 | 7.9 | 17.6 | 12

Results, then the compound that gave them:

inhibition [1] [%] | inhibition [2] [%] | inhibition [3] [%] | SMILES
9.6 | 13.9 | 18.2 | O[C@@H]1[C@H](O)CS[C@H]1Cn1cnc2c(NCc3cccc(I)c3)ncnc21
3.3 | 8.9 | 13 | O[C@@H]1[C@H](O)CS[C@H]1Cn1cnc2c(NCc3cccc(Cl)c3)ncnc21
0.3 | 8.7 | 14 | O[C@@H]1[C@H](O)CS[C@H]1Cn1cnc2c(NCc3cccc(F)c3)ncnc21
